Results on 6 molecules are retold here after publication PMC5091360 (Science Advances, 2016).

For one data set, the system named is PDGFR-β. As to conditions: such as in the case of sunitinib and PDGFR-β; cited from earlier work.
Data set [1] concerns IgD2-3 domains from human VEGFR-3. In words: phage PCAIWF binding to recombinant VEGFR-3 IgD2-3. As to conditions: peptide 100 μg/ml; FLISA, duplicate wells.
The subject of the next data set is HUVECs. As to the kind of experiment: endothelial tube formation in Matrigel. In kind it is cell-based, human. As to conditions: peptide 500 μg/ml in Matrigel. Summed up:
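HUVECs (1.5 × 10^4 per well) plated on Matrigel containing 1% DMSO, with or without peptide (500 μg/ml) in the gel. Cells kept in RPMI 1640 with VEGF-A (30 ng/ml) or VEGF-C (100 ng/ml). Tubes counted per field at 4× by bright-field microscopy. Triplicate wells; two independent experiments; Student's t test.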

In data set [2] the test system is IgD2 domain from human VEGFR-3. As to the kind of experiment: phage PCAIWF binding to recombinant VEGFR-3 IgD2. As to conditions: peptide 100 μg/ml; FLISA, duplicate wells.
Data set [3] has as its system ERK1/2 pathway in lymphatic endothelial cells (LECs). In words: ERK1/2 phosphorylation in lymphatic endothelial cells. In kind it is cell-based, human. As to conditions: 10 min, 37°C. In a few lines:
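Human dermal lymphatic microvascular endothelial cells were cultured overnight in EBM2 with 2% FBS, then starved 18 h in EBM2 with 0.2% BSA. They were stimulated with VEGF-A, VEGF-C or FGF-1, with or without test peptide or scrambled peptide (30 μg/ml). Lysates were immunoblotted for total and phospho-ERK1/2 using infrared-dye secondaries, and the phospho/total intensity ratio was taken. Two experiments were run; ANOVA with Tukey.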

Data set [4] relates to human VEGFR-1. In words: FLISA binding assay, NRP-1 to VEGFR-1. In a few lines: (§1)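 Human VEGFR-1 extracellular domain coated at 200 ng per well in PBS overnight at 4°C, then blocked with Odyssey blocking buffer. Wells incubated with NRP-1 or NRP-2 in PBS with 10% (v/v) DMSO and 10% blocking buffer, with or without peptide (100 μg/ml). Bound NRP detected with goat anti-NRP-1 or anti-NRP-2 serum (1:100), then IRDye 680LT anti-goat, by infrared scanning. Duplicate wells; ANOVA with Tukey.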

For the next data set, the target named is VEGFR-1. As to conditions: read-out: Kd, NRP-1 to VEGFR-1; cited from earlier work.
A further data set has as its system human PDGFR-β. In words: growth factor binding assay. As to conditions: PDGF-BB 20 ng/ml; peptide 100 μg/ml; FLISA, duplicate wells. Summed up: (§2)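 Human FGFR-1 or PDGFR-β coated at 200 ng per well in PBS overnight at 4°C and blocked. Wells incubated with human FGF-1 or PDGF-BB (each 20 ng/ml) in PBS with 10% (v/v) DMSO and 10% blocking buffer, with or without peptide (100 μg/ml). Bound ligand detected with goat antiserum (1:200), then IRDye 680LT anti-goat, by infrared fluorescence. Duplicate wells; ANOVA with Tukey.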

Data set [5] deals with IgD2 domain from human VEGFR-3. As to the kind of experiment: VEGF-C binding to recombinant VEGFR-3 IgD2. As to conditions: FLISA, duplicate wells.
For the next data set, the system named is human FGFR-1. As to the kind of experiment: growth factor binding assay. As to conditions: FGF-1 20 ng/ml; peptide 100 μg/ml; FLISA, duplicate wells. In a few lines:
as §2

Data set [6] deals with IgD2-3 domains from human VEGFR-3. As to the kind of experiment: VEGF-C binding to recombinant VEGFR-3 IgD2-3. As to conditions: FLISA, duplicate wells.
Data set [7] in a line: solubility in Matrigel compared to aqueous media. In kind it is physicochemical.
Data set [8] has as its system human VEGFR-1. As to the kind of experiment: FLISA binding assay, NRP-2 to VEGFR-1. As to conditions: rat NRP-2; peptide 100 μg/ml; FLISA, duplicate wells. In a few lines: as §1
Data set [9] is described as follows: presence in the vitreous humor after topical application. Format: in vivo. As to conditions: applied topically.
A further data set relates to VEGF family. As to conditions: cited from earlier work.
For data set [10] the following is noted: clinical studies; cited from earlier work.
The target in data set [11] is T1, VEGFR-3 (Mus musculus, UniProt P35917).
T1 sequence (P35917 25-770): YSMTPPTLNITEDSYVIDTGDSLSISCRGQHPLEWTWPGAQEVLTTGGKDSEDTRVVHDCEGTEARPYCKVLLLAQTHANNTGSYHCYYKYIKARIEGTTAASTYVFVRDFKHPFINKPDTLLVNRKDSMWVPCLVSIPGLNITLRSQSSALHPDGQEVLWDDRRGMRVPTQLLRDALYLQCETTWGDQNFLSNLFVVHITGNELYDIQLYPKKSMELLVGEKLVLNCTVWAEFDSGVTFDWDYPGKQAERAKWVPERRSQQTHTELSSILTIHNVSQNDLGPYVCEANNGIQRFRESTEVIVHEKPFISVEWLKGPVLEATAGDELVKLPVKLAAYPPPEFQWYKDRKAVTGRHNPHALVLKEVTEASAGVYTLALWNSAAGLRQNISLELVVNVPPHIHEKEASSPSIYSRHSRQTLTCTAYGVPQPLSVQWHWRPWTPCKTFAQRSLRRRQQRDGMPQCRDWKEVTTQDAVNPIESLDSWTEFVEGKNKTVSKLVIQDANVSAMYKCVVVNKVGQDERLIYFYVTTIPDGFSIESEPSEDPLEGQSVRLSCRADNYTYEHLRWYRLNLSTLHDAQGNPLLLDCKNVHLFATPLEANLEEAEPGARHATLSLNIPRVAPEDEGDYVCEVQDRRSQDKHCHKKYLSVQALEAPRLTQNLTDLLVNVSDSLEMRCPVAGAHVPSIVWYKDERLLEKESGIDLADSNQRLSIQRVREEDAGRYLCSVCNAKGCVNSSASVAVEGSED
In words: competition assay, binding of phage PCAIWF to immobilized VEGFR-3. As to conditions: VEGF-A or VEGF-C (10 ng/ml); triplicate plating.

Data set [12] addresses T1, VEGFR-3. As to the kind of experiment: competition assay, binding of phage WVCSGG to immobilized VEGFR-3. As to conditions: VEGF-C or VEGF-A in competition.

For the molecule `CCN(CC)CCNC(=O)c1c(C)[nH]c(/C=C2\C(=O)Nc3ccc(F)cc32)c1C` [sunitinib], the side effects entry in the data set with PDGFR-β is “cardiotoxicity”.

For the molecule IFCAPW, the “inhibition of phage PCAIWF binding to IgD2-3 by synthetic peptide” value in [1] was “not by the control peptide”. Besides, the “inhibition of tube formation, VEGF-A stimulated (in words)” value with HUVECs (VEGF-A 30 ng/ml) is recorded as “not by the control scramble peptide”. Further, the “inhibition of tube formation, VEGF-C stimulated (in words)” value in the data set on HUVECs (VEGF-C 100 ng/ml) is listed as “not by the control scramble peptide”. For the same molecule, the “inhibition of phage PCAIWF binding to IgD2 by synthetic peptide” value in data set [2] was “not by the control peptide”. The “effect on FGF-1 induced phosphorylation of ERK1/2” value in data set [3] (FGF-1 100 ng/ml, peptide 30 μg/ml) is recorded as “no effect on this downstream signaling event”. Also, in data set [3] (VEGF-A 100 ng/ml, peptide 30 μg/ml), the “effect on VEGF-A induced phosphorylation of ERK1/2” value was “no effect on this downstream signaling event”. In addition, the “effect on VEGF-C induced phosphorylation of ERK1/2” value in data set [3] (VEGF-C 100 ng/ml, peptide 30 μg/ml) is reported as “no effect on this downstream signaling event”.

“NRP-1: neuropilin-1, co-receptor for VEGF”: in the data set on human VEGFR-1 [4] (human NRP-1, FLISA), the “NRP-1 binding to VEGFR-1” value is on record as “strong interaction”. For the same molecule, the Kd on VEGFR-1 is ~1.8 nM.

Take WVCSGG: the “effect on NRP-1 interaction with VEGFR-1” value with human VEGFR-1 [4] (human NRP-1, peptide 100 μg/ml, FLISA, duplicate wells) is “not affected by peptide PCAIWF or WVCSGG”. For the same molecule, the “effect on binding of PDGF-BB to PDGFR-β” value in the data set with human PDGFR-β is listed as “no effect”. Also, the “inhibition of VEGF-C binding to IgD2” value in data set [5] (synthetic peptide added) is “both prevented binding of VEGF-C to IgD2 and IgD2-3”. The “effect on binding of basic human FGF to FGFR-1α” value with human FGFR-1 is “no effect”. The “inhibition of VEGF-C binding to IgD2-3” value in data set [6] (synthetic peptide added) is “both prevented binding of VEGF-C to IgD2 and IgD2-3”. Besides, the “solubility in Matrigel” value in [7] is “fairly soluble in Matrigel compared to aqueous media”. The “effect on NRP-2 interaction with VEGFR-1” value with human VEGFR-1 [8] was “not affected by peptide PCAIWF or WVCSGG”. Besides, the “presence in the vitreous humor after topical application” value in data set [9] was “not found in the vitreous humor if applied topically to the retina”.

Turning to “aflibercept: ligand-binding domain of VEGFR-1 fused to an Ig constant region”, the “VEGF family members targeted” value in the data set on VEGF family is “will target multiple members of the VEGF family (VEGF-A, VEGF-B, and PlGF) but will miss others (VEGF-C and VEGF-D)”. The “clinical efficacy in ophthalmology” value in data set [10] is “better efficacy compared to bevacizumab and ranibizumab”.

B1: VEGF-C: VEGF family member, recombinant human ligand (protein)
chain: AHYNTEILKSIDNEWRKTQCMPREVCIDVGKEFGVATNTFFKPPCVSVYRCGGCCNSEGLQCMNTSTSYLSKTLFEITVPLSQGPKPVTISFANHTSCRCMSKLDVYRQVHSIIRR
Regarding B1, the “inhibition of phage PCAIWF binding to VEGFR-3 by growth factor” value with VEGFR-3 [11] was “Only VEGF-C prevents the binding of phage PCAIWF to the receptor (Fig. 2A) in a dose-dependent manner”. Besides, the “inhibition of phage WVCSGG binding to VEGFR-3 by growth factor” value in the data set with VEGFR-3 [12] is listed as “binding of phage WVCSGG to VEGFR-3 is also inhibited by VEGF-C”. Also, in [5] (no peptide), the “VEGF-C binding to IgD2” value is recorded as “binds to both recombinant ligand-binding domains IgD2”. Besides, the “VEGF-C binding to IgD2-3” value in [6] (no peptide) was “binds to both recombinant ligand-binding domains IgD2 (Fig. 2F) and IgD2-3”. In data set [3] (growth factor 100 ng/ml, 1% DMSO, heparin 10 U/ml), the “phosphorylation of ERK1/2 upon growth factor stimulation” value is reported as “phosphorylation of ERK1/2 increases”.

As usually defined, the Kd is the constant that tells how readily two partners part at equilibrium.
